Data on 8 molecules can be found in ChEMBL document CHEMBL4819149, “A facile reaction to access novel structural sulfonyl-hybridized imidazolyl ethanols as potential DNA-targeting antibacterial agents” (Bioorg Med Chem Lett, 2021).

Holding throughout (format): functional
Test [1] relates to Staphylococcus aureus. Kind of test: Antibacterial activity against methicillin-resistant Staphylococcus aureus assessed as bacterial growth inhibition by broth microdilution method. The procedure, abridged: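 MIC read by micro broth dilution; values given in μg/mL.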
Test [2] deals with Staphylococcus aureus. Kind of test: Antibacterial activity against Staphylococcus aureus ATCC 29213 assessed as bacterial growth inhibition by broth microdilution method. The essentials: (§1)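 MIC values reported in µg/mL, determined by broth microdilution in microdilution plates.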
In test [3] the test system is Pseudomonas aeruginosa. Kind of test: Antibacterial activity against Pseudomonas aeruginosa ATCC 27853 assessed as bacterial growth inhibition by broth microdilution method. The essentials: as §1
Test [4] relates to Staphylococcus aureus. The test is described as follows: Antibacterial activity against Staphylococcus aureus assessed as bacterial growth inhibition by broth microdilution method. The essentials: as §1
The test system of test [5] is Pseudomonas aeruginosa. The test is described as follows: Antibacterial activity against Pseudomonas aeruginosa assessed as bacterial growth inhibition by broth microdilution method. The procedure, abridged:
as §1

The subject of another test is Enterococcus faecalis. Kind of test: Antibacterial activity against Enterococcus faecalis assessed as bacterial growth inhibition by broth microdilution method. The essentials: as §1
The subject of test [6] is Staphylococcus aureus. Kind of test: Antibacterial activity against Staphylococcus aureus ATCC 25923 assessed as bacterial growth inhibition by broth microdilution method. The procedure, abridged:
as §1

The test system of the next test is Acinetobacter baumannii. Kind of test: Antibacterial activity against Acinetobacter baumannii assessed as bacterial growth inhibition by broth microdilution method. The procedure, abridged:
as §1

The test system of test [7] is Escherichia coli. Kind of test: Antibacterial activity against Escherichia coli ATCC 25922 assessed as bacterial growth inhibition by broth microdilution method. The procedure, abridged:
as §1

The next test relates to Klebsiella pneumoniae. Kind of test: Antibacterial activity against Klebsiella pneumonia assessed as bacterial growth inhibition by broth microdilution method. The essentials: as §1
Test [8] deals with Escherichia coli. Kind of test: Antibacterial activity against Escherichia coli assessed as bacterial growth inhibition by broth microdilution method. The procedure, abridged:
as §1

≈ marks a conversion by molar mass, not a printed value.

Regarding `Cc1nccn1C(CO)CS(=O)(=O)c1ccc(N)cc1` (stereo not drawn), the MIC with Staphylococcus aureus [1] was found to be 16 µg/mL (≈ 54.2 µM); with Staphylococcus aureus [2], 64 µg/mL (≈ 217 µM); in the test on Pseudomonas aeruginosa [3], 64 µg/mL (≈ 217 µM); in the test on Staphylococcus aureus [4], 128 µg/mL (≈ 433 µM); with Pseudomonas aeruginosa [5], 128 µg/mL (≈ 433 µM); in the test with Enterococcus faecalis it was 8 µg/mL (≈ 27.1 µM). In addition, the MIC came out at 64 µg/mL (≈ 217 µM) in the test on Staphylococcus aureus [6]; 16 µg/mL (≈ 54.2 µM) in the test with Acinetobacter baumannii; 32 µg/mL (≈ 108 µM) with Escherichia coli [7]; 128 µg/mL (≈ 433 µM) in the test on Klebsiella pneumoniae; 128 µg/mL (≈ 433 µM) in the test on Escherichia coli [8].

On to `CCc1nc(I)cn1C(CO)CS(=O)(=O)c1ccc(N)cc1` (stereo not drawn), for which the MIC with Staphylococcus aureus [1] came out at 16 µg/mL (≈ 36.8 µM); in the test on Staphylococcus aureus [2], 64 µg/mL (≈ 147 µM); with Pseudomonas aeruginosa [3], 32 µg/mL (≈ 73.5 µM); in the test on Staphylococcus aureus [4] it was 64 µg/mL (≈ 147 µM); with Pseudomonas aeruginosa [5], 256 µg/mL (≈ 588 µM); with Enterococcus faecalis, 64 µg/mL (≈ 147 µM). In addition, the MIC in the test on Staphylococcus aureus [6] was 64 µg/mL (≈ 147 µM); in the test with Acinetobacter baumannii, 64 µg/mL (≈ 147 µM); with Escherichia coli [7], 32 µg/mL (≈ 73.5 µM); with Klebsiella pneumoniae, 256 µg/mL (≈ 588 µM); in the test on Escherichia coli [8], 64 µg/mL (≈ 147 µM).

Take `CC(=O)Nc1ccc(S(=O)(=O)CC(CO)n2cc(I)nc2C)cc1` (stereo not drawn): the MIC with Staphylococcus aureus [1] was determined as 64 µg/mL (≈ 138 µM); in the test with Staphylococcus aureus [2] it was 64 µg/mL (≈ 138 µM); in the test with Pseudomonas aeruginosa [3], 32 µg/mL (≈ 69.1 µM); in the test on Staphylococcus aureus [4], 64 µg/mL (≈ 138 µM); in the test with Pseudomonas aeruginosa [5] it was 256 µg/mL (≈ 553 µM); with Enterococcus faecalis, 256 µg/mL (≈ 553 µM). Also, the MIC with Staphylococcus aureus [6] was determined as 64 µg/mL (≈ 138 µM); in the test with Acinetobacter baumannii, 64 µg/mL (≈ 138 µM); in the test with Escherichia coli [7] it was 32 µg/mL (≈ 69.1 µM); with Klebsiella pneumoniae, 256 µg/mL (≈ 553 µM); in the test with Escherichia coli [8], 64 µg/mL (≈ 138 µM).

`CC(=O)Nc1ccc(S(=O)(=O)CC(CO)n2ccnc2C)cc1` (stereo not drawn): the MIC in the test with Staphylococcus aureus [1] was determined as 8 µg/mL (≈ 23.7 µM); in the test on Staphylococcus aureus [2] it was 32 µg/mL (≈ 94.8 µM); in the test on Pseudomonas aeruginosa [3], 64 µg/mL (≈ 190 µM); in the test with Staphylococcus aureus [4] it was 64 µg/mL (≈ 190 µM); in the test on Pseudomonas aeruginosa [5], 128 µg/mL (≈ 379 µM); with Enterococcus faecalis it was 64 µg/mL (≈ 190 µM). Besides, the minimal inhibitory concentration (MIC) with Staphylococcus aureus [6] came out at 64 µg/mL (≈ 190 µM); with Acinetobacter baumannii it was 16 µg/mL (≈ 47.4 µM); with Escherichia coli [7] it was 32 µg/mL (≈ 94.8 µM); with Klebsiella pneumoniae, 128 µg/mL (≈ 379 µM); in the test with Escherichia coli [8] it was 64 µg/mL (≈ 190 µM).

Regarding `CC(=O)Nc1ccc(S(=O)(=O)CC(CO)n2cnc(I)c2)cc1` (stereo not drawn), the MIC with Staphylococcus aureus [1] worked out at 32 µg/mL (≈ 71.2 µM); in the test on Staphylococcus aureus [2] it was 64 µg/mL (≈ 142 µM); in the test with Pseudomonas aeruginosa [3], 32 µg/mL (≈ 71.2 µM); in the test with Staphylococcus aureus [4], 64 µg/mL (≈ 142 µM); with Pseudomonas aeruginosa [5], 32 µg/mL (≈ 71.2 µM); in the test with Enterococcus faecalis it was 64 µg/mL (≈ 142 µM). Besides, the MIC was 64 µg/mL (≈ 142 µM) in the test with Staphylococcus aureus [6]; 32 µg/mL (≈ 71.2 µM) with Acinetobacter baumannii; 32 µg/mL (≈ 71.2 µM) in the test with Escherichia coli [7]; 64 µg/mL (≈ 142 µM) in the test with Klebsiella pneumoniae; 128 µg/mL (≈ 285 µM) with Escherichia coli [8].

`Cc1cn(C(CO)CS(=O)(=O)c2ccc(N)cc2)cn1` (stereo not drawn): the MIC was 8 µg/mL (≈ 27.1 µM) in the test with Staphylococcus aureus [1]; 64 µg/mL (≈ 217 µM) with Staphylococcus aureus [2]; 32 µg/mL (≈ 108 µM) with Pseudomonas aeruginosa [3]; 64 µg/mL (≈ 217 µM) with Staphylococcus aureus [4]; 128 µg/mL (≈ 433 µM) in the test with Pseudomonas aeruginosa [5]; 16 µg/mL (≈ 54.2 µM) in the test on Enterococcus faecalis. Besides, the MIC with Staphylococcus aureus [6] was 32 µg/mL (≈ 108 µM); with Acinetobacter baumannii it was 16 µg/mL (≈ 54.2 µM); with Escherichia coli [7] it was 64 µg/mL (≈ 217 µM); with Klebsiella pneumoniae, 32 µg/mL (≈ 108 µM); with Escherichia coli [8], 64 µg/mL (≈ 217 µM).

`Nc1ccc(S(=O)(=O)CC(CO)n2ccnc2)cc1` (stereo not drawn): the MIC was 16 µg/mL (≈ 56.9 µM) in the test with Staphylococcus aureus [1]; 64 µg/mL (≈ 227 µM) in the test on Staphylococcus aureus [2]; 64 µg/mL (≈ 227 µM) in the test with Pseudomonas aeruginosa [3]; 32 µg/mL (≈ 114 µM) in the test with Staphylococcus aureus [4]; 256 µg/mL (≈ 910 µM) in the test on Pseudomonas aeruginosa [5]; 32 µg/mL (≈ 114 µM) in the test with Enterococcus faecalis. The MIC with Staphylococcus aureus [6] turned out to be 64 µg/mL (≈ 227 µM); in the test on Acinetobacter baumannii, 128 µg/mL (≈ 455 µM); in the test on Escherichia coli [7], 64 µg/mL (≈ 227 µM); in the test on Klebsiella pneumoniae, 128 µg/mL (≈ 455 µM); in the test on Escherichia coli [8], 128 µg/mL (≈ 455 µM).

On to `CCc1nc(I)cn1C(CO)CS(=O)(=O)c1ccc(NC(C)=O)cc1` (stereo not drawn), for which the MIC with Staphylococcus aureus [1] was determined as 128 µg/mL (≈ 268 µM); in the test with Staphylococcus aureus [2], 64 µg/mL (≈ 134 µM); in the test with Pseudomonas aeruginosa [3] it was 32 µg/mL (≈ 67 µM); with Staphylococcus aureus [4] it was 64 µg/mL (≈ 134 µM); in the test on Pseudomonas aeruginosa [5], 256 µg/mL (≈ 536 µM); in the test on Enterococcus faecalis, 64 µg/mL (≈ 134 µM). Also, the minimal inhibitory concentration (MIC) in the test with Staphylococcus aureus [6] was 64 µg/mL (≈ 134 µM); with Acinetobacter baumannii, 64 µg/mL (≈ 134 µM); with Escherichia coli [7], 32 µg/mL (≈ 67 µM); with Klebsiella pneumoniae, 64 µg/mL (≈ 134 µM); with Escherichia coli [8], 64 µg/mL (≈ 134 µM).
